Sampled rows, rich in hits. Any-hit rate of the full collection: about 1.8%.
M4 PAM: human M4 muscarinic receptor positive allosteric modulators, primary screen, CHO-K1 cells, Fluo-8 calcium fluorescence | Muscarinic acetylcholine receptor M4 (Homo sapiens), P08173 | CHO-K1 hM4/Gqi5, ACh EC20; 0% = ACh EC20, 100% = maximal ACh | activation, % at 3 µM | hit rate 0.4% among 360,000 | AID 624126, 2012;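 active = activation above its plate's cutoff, the mean activation of sample wells plus 3 SD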
M4 antag: human M4 muscarinic receptor antagonists, primary screen, CHO cells, Fluo-8 calcium fluorescence; hit rate 0.73% among 360,000; AID 624125, 2012; CHO-hM4 cells, ACh EC80; inhibition, % at 3 µM; Muscarinic acetylcholine receptor M4 (Homo sapiens), P08173;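 active = inhibition above its plate's cutoff, the mean inhibition of sample wells plus 3 SD, cut at about 27% in these data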;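 note: 0% = acetylcholine EC80 with DMSO and 100% = DMSO without agonist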
M5 ag: human M5 muscarinic receptor agonists, primary screen, CHO-K1 cells, Fluo-8 calcium fluorescence | Muscarinic acetylcholine receptor M5 (Homo sapiens), P08912 | CHO-K1 hM5 cells; 0% DMSO wells, 100% maximal acetylcholine response | activation, % at 3 µM | hit rate 0.19% among 360,000;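 active = activation above the run's mean over test compounds plus 3 SD, cut at about 23% in these data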;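 note: signal is peak over basal fluorescence ratio across the kinetic read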
Target sequence (P08912 whole entry, looked up): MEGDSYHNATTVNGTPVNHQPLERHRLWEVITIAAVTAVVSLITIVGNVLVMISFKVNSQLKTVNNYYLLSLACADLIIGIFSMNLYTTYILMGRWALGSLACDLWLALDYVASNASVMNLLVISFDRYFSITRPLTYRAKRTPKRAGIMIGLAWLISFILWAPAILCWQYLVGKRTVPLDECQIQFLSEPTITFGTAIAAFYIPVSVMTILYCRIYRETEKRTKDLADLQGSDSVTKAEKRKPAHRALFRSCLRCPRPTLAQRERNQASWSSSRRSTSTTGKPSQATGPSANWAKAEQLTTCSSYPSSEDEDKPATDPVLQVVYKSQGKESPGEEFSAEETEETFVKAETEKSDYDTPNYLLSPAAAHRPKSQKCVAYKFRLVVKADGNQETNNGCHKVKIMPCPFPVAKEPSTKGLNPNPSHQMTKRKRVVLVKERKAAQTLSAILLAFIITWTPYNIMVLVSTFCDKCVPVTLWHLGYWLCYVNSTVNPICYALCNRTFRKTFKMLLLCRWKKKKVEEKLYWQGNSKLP
CHRM4 agonist: human M4 muscarinic receptor agonists, primary screen, CHO-K1 cells, Fluo-8 calcium fluorescence; AID 624127, 2012; CHO-K1 hM4/Gqi5; vehicle 0%, full acetylcholine response 100%; Muscarinic acetylcholine receptor M4 (Homo sapiens), P08173; activation, % at 3 µM; hit rate 0.14% among 360,000;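 active = activation above the run mean over all test wells plus 3 SD, cut at about 32% in these data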;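 note: peak over basal fluorescence ratio per well then scaled between controls; 0% = DMSO wells and 100% = acetylcholine at EC100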
M5 antag: human M5 muscarinic receptor antagonists, primary screen, CHO cells, Fluo-8 calcium fluorescence; inhibition, % at 3 µM; CHO-hM5 cells, ACh EC80; Muscarinic acetylcholine receptor M5 (Homo sapiens), P08912; AID 624040, 2012; hit rate 0.59% among 360,000;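 active = inhibition above a per-plate cutoff, the mean of that plate's test compounds plus 3 SD, cut at about 27% in these data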;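 note: 0% = acetylcholine EC80 with DMSO and 100% = DMSO without agonist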
CHRM5 PAM: human M5 muscarinic receptor positive allosteric modulators, primary screen, CHO-K1 cells, Fluo-8 calcium fluorescence; activation, % at 3 µM; AID 624038, 2012; CHO-K1 hM5, ACh EC20 PAM; 0% = ACh EC20, 100% = ACh EC100; Muscarinic acetylcholine receptor M5 (Homo sapiens), P08912; hit rate 0.3% among 360,000;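 active = activation above the run cutoff, the mean activation of all test compounds plus 3 SD, cut at about 18% in these data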
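Replicates: One well per compound, no replicates | System: Human M5 receptor in CHO-K1 cells | Benchmarks: Low control EC20 acetylcholine (0%), high control EC100 acetylcholine (100%) | Probe or stimulus: Acetylcholine, EC20 level | Times: Fluo-8 loading 80 min at 37 °C plus 30 min room temperature | Signal: Intracellular calcium via Fluo-8 fluorescence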
The depositor's hits bear a star.

SMILES	M4 PAM	M4 antag	M5 ag	CHRM4 agonist	M5 antag	CHRM5 PAM
Cc1ccc(/C=C2\SC(N3CCN(C(c4ccccc4)c4ccccc4)CC3)=NC2=O)o1	-43.6	81.9*	-7.3	1.2	38.1*	-19.1
CC1CCN(C(C)C(=O)Nc2ccc(S(=O)(=O)N3CCCC3)cc2)CC1 (configuration not stated)	-16.3	78.5*	-10.1	1.5	14.1	-38.3
CCC(C)Sc1cc(-c2nc3cc(C)ccn3c2NC2CCCCC2)ccc1OC (configuration not stated)	-9.7	9.6	-4.5	6.7	18.6	-12.4
Fc1ccc2[nH]c3c(N4CCN(c5ccccc5)CC4)ncnc3c2c1	-10.8	38.4*	5.4	25.0	50.0*	-22.5
Oc1c(Br)cccc1/C=N/c1ncn[nH]1	0.7	-6.2	-1.3	0.1	9.1	-6.2
Cc1cc(C=C2C(=O)CCCC2=O)c(C)n1-c1ccccc1	30.3*	6.3	-1.3	1.3	-1.1	2.2
COc1ccc2[nH]c3c(N4CCc5ccccc5C4)ncnc3c2c1	-15.0	19.4	2.4	25.5	7.8	-17.7
CC1CC(C)(C)CC2(C1)NC(=O)N(CC(=O)NCc1ccccc1F)C2=O (configuration not stated)	5.0	-13.2	3.0	2.2	3.0	-0.4
C=C(C)COc1ccc(-c2[nH]ncc2Oc2ccc(OC)cc2)c(O)c1	-31.7	41.2*	-3.6	-0.6	6.9	-5.5
CC(C(=O)Nc1ccccc1)N(C)Cc1cccs1 (configuration not stated)	-2.7	7.5	-2.2	-0.7	8.9	-0.6
Cc1cc2c(cc1S(=O)(=O)N(C)c1ccccc1)n(C)c(=O)n2C	-17.1	98.7*	2.7	-2.3	7.6	-4.5
O=C(Cc1ccc(F)cc1)Nc1c(C(=O)N2CCN(c3ncccn3)CC2)oc2ccccc12	2.1	6.6	-2.6	2.3	-5.8	1.8
COc1ccc(S(=O)(=O)N2CCCCCC2)cc1C(=O)NCc1ccco1	-2.3	-8.6	0.3	3.0	8.7	-3.3
C[C@@H]1CNC(=O)c2c(C(=O)NCC(=O)OC(C)(C)C)ncn21	1.9	-4.3	-0.4	1.4	-4.1	3.0
CC(=O)/C=C1/C(=O)Nc2ccccc21	1.9	4.0	0.3	2.2	28.4*	9.2
CC(C)Cn1c(N)c(C(=O)COC(=O)c2cnc(Cl)c(Cl)c2)c(=O)n(C)c1=O	-19.9	3.2	-1.1	18.9	21.3	-26.1
CCCCn1nnnc1C(c1cccc2ccccc12)N1CCN(C/C=C/c2ccccc2)CC1 (configuration not stated)	-16.8	83.8*	-6.1	0.9	96.4*	-22.8
CC1(C)CC(NCCN2CCN(C3=CC(=C(C#N)C#N)CC(C)(C)C3)CC2)=CC(=C(C#N)C#N)C1	2.2	-7.6	3.0	0.9	0.8	2.5
O=C(Nc1ccncc1)Nc1cccc(Cl)c1	-5.7	3.9	8.6	15.1	30.9*	-12.8
COc1ccccc1C(CNC(=O)c1cccc(S(=O)(=O)N2CCCc3ccccc32)c1)N(C)C (configuration not stated)	-14.3	26.0	-10.8	3.9	67.4*	-44.7
C[C@@H](NC(=O)Cn1cnc2c(OCc3ccccc3)ncnc21)c1cccc2ccccc12	55.6*	57.5*	6.3	14.0	-4.4	2.8
O=C(c1ccncc1)N(Cc1ccccc1)Cc1nc2ccccc2c(=O)[nH]1	-2.0	-6.2	6.5	2.3	-3.3	29.1*
Cn1c(=O)c2c(nc(N3CCCCC3)n2CCSc2nc3ccccc3s2)n(C)c1=O	37.5*	6.3	0.4	0.7	-4.8	0.0
CCN(CC)CCN1c2ccccc2Sc2ccc3ccccc3c21	-15.4	20.5	-7.2	4.1	80.2*	-21.3
O=C(NNC(=O)C1CC(=O)N(Cc2ccccc2)C1)c1ccc(Br)cc1 (configuration not stated)	-1.2	-0.5	-4.9	0.7	29.1*	-7.2
SMILES	M4 PAM	M4 antag	M5 ag	CHRM4 agonist	M5 antag	CHRM5 PAM
O=C(O)CN(c1ccccn1)S(=O)(=O)c1ccc(Cl)cc1	19.7*	-4.1	-1.8	0.5	-8.0	12.8
CC1CCN(CC[C@H]2CCCN2S(=O)(=O)c2cccc(O)c2)CC1	-16.5	50.6*	-1.3	1.5	0.8	-9.4
Cc1cccc(NC(=O)CCC(=O)N2CCOCC2)n1	8.1	-11.3	-4.9	1.8	-13.9	-7.3
CCCCCCCC[n+]1cccc(C(=O)N(CC)CC)c1	-8.7	-1.2	-8.2	0.7	-0.8	-1.0
CC(C)Cn1c(N)c(C(=O)COC(=O)CCc2nc3ccccc3c(=O)[nH]2)c(=O)n(C)c1=O	7.0	4.2	5.1	13.2	6.3	-12.7
CC(=O)Nc1ccc(NC(=O)c2cc[n+]([O-])cc2)cc1	-6.7	3.7	-3.1	1.4	29.2*	-6.2
O=C(NCc1ccco1)c1ccccc1-c1ccccc1	3.3	-2.0	-4.4	-0.6	-8.8	8.8
O=C(NCCCn1ccnc1)c1cc2ccccc2o1	2.4	-8.9	-0.4	0.7	6.2	-0.8
CC(C)(C)C(=O)c1sc2nc(-c3cccs3)cc(C(F)(F)F)c2c1N	-1.4	9.4	0.4	1.4	-8.6	6.2
C/C(=N\Nc1nc(C)cc(-c2ccccc2)n1)c1cccc(N)c1	-4.1	6.8	-3.7	-0.4	12.2	-3.7
Cc1nn(-c2ccccc2)c(C)c1C(=O)OCC(=O)Nc1ccccc1C(F)(F)F	23.1*	-1.5	-2.7	-2.9	-3.0	-4.8
Nc1sc(Cc2ccccc2)cc1C(=O)NC1CCCCC1	1.3	-3.4	10.3	2.4	3.0	0.6
CCN(C(=O)c1ccc(C(C)(C)C)cc1)c1nnc(Cn2nnc3ccccc32)s1	-9.7	29.0*	0.6	7.5	33.1*	-23.7
COC(=O)c1ccccc1NC(=O)c1onc(C)c1Cl	2.2	0.6	-1.6	-0.5	2.1	3.7
O=[N+]([O-])c1cc(C(F)(F)F)cc([N+](=O)[O-])c1N1CCCNCC1	-4.0	1.2	-8.1	3.0	6.5	-0.4
O=C(c1cccc(NS(=O)(=O)c2ccc(F)c(F)c2)c1)N1CCN(C(c2ccccc2)c2ccccc2)CC1	31.0*	-8.7	-1.8	1.9	8.6	-4.5
COc1ccc(CNCc2cn(-c3cccc(F)c3)nc2-c2ccc(C)o2)cc1	7.4	34.1*	5.6	4.0	-3.5	-1.1

Screening data (PubChem BioAssay)
